Data as given in ChEMBL document CHEMBL1145100, “Structure-activity relationship of imidazo[1,2-a]pyridines as ligands for detecting beta-amyloid plaques in the brain” (J Med Chem, 2003).

Biological target: Amyloid-beta precursor protein (Homo sapiens, UniProt P05067)
Assay: Inhibition constant against [125I]-7 (TZDM) binding to Amyloid beta 1-40 aggregates
In short: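 Abeta40 peptide aggregated at 0.5 mg/mL in pH 7.4 buffer (10 mM sodium phosphate, 1 mM EDTA), 37 °C for 36-42 h with shaking. Competition in 1 mL of 40% EtOH: fibrils 10-50 nM final, radiotracer 0.05 nM, inhibitors 10^-5 to 10^-10 M. Nonspecific binding with 2 µM thioflavin-T. Incubated 3 h at room temperature, then GF/B filtration with 10% ethanol washes and gamma counting. Ki from nonlinear regression.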

Chain of Amyloid-beta precursor protein (P05067 whole entry): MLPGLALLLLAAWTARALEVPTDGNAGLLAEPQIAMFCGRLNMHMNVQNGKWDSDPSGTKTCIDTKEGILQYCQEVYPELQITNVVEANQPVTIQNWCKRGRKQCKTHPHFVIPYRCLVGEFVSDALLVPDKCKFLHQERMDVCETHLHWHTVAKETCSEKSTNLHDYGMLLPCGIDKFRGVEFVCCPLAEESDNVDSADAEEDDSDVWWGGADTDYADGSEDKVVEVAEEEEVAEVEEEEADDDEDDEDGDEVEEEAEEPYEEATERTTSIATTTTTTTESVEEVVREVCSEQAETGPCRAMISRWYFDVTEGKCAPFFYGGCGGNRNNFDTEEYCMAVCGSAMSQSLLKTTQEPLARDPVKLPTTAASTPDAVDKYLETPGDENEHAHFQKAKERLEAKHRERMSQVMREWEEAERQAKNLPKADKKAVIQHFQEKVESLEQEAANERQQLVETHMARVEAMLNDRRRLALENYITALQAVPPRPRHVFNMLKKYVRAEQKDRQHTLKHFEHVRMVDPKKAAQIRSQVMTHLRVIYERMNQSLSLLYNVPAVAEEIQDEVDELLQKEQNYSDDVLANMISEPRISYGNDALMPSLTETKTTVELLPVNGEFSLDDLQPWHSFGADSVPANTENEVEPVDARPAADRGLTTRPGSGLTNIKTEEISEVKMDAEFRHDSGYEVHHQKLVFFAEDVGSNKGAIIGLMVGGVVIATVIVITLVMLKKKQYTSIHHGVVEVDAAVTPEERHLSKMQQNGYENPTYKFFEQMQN

Cc1ccc2nc(-c3ccc(Br)cc3)cn2c1
Ki: 638 nM

CN(C)c1ccc(-c2nc3ccccn3c2I)cc1
Ki: > 2000 nM

CN(C)c1ccc(-c2cn3ccccc3n2)cc1
Ki: > 2000 nM
